Laboratory results taken from ChEMBL document CHEMBL5046221, “Identification of Pyrimidine-Based Lead Compounds for Understudied Kinases Implicated in Driving Neurodegeneration” (J Med Chem, 2022).

Assays:
[1] = molecular target: Serine/threonine-protein kinase NIM1 (Homo sapiens, UniProt Q8IY84); assay: Inhibition of full length recombinant human NIM1 using KKKVSRSGLYRSPSMPENLNRPR as substrate incubated for 40 mins in presence of [gamma-33P-ATP] by radiometric scintillation assay
Procedure, shortened: (§1)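 Eurofins radiometric enzymatic assay with ATP at Km for each kinase. IC50 was derived from a 9-point dose–response curve run in duplicate.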

[2] = molecular target: T1, Serine/threonine-protein kinase 17A (Homo sapiens, UniProt Q9UEE5); assay: Displacement of tracer K9 from NLuc fused DRAK1 (unknown origin) expressed in HEK293 cells by NanoBRET assay; type: cell-based
T1 sequence (Q9UEE5 whole entry): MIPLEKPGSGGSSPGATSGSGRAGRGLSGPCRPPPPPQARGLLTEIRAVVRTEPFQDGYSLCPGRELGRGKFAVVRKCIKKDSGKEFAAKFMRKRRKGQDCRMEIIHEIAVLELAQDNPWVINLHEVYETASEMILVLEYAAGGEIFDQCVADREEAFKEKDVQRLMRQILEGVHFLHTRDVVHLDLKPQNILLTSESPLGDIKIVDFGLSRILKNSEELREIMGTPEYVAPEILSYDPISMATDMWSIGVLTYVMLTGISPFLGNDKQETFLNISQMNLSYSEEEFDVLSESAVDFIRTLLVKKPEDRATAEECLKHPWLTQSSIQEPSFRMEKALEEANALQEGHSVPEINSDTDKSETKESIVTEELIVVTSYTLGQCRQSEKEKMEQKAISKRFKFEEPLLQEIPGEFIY

[3] = molecular target: MAP/microtubule affinity-regulating kinase 3 (Homo sapiens, UniProt P27448); assay: Displacement of tracer K9 from NLuc fused MARK3 (unknown origin) expressed in HEK293 cells by NanoBRET assay; type: cell-based
Chain of MAP/microtubule affinity-regulating kinase 3 (P27448 whole entry, the tested form may be a part): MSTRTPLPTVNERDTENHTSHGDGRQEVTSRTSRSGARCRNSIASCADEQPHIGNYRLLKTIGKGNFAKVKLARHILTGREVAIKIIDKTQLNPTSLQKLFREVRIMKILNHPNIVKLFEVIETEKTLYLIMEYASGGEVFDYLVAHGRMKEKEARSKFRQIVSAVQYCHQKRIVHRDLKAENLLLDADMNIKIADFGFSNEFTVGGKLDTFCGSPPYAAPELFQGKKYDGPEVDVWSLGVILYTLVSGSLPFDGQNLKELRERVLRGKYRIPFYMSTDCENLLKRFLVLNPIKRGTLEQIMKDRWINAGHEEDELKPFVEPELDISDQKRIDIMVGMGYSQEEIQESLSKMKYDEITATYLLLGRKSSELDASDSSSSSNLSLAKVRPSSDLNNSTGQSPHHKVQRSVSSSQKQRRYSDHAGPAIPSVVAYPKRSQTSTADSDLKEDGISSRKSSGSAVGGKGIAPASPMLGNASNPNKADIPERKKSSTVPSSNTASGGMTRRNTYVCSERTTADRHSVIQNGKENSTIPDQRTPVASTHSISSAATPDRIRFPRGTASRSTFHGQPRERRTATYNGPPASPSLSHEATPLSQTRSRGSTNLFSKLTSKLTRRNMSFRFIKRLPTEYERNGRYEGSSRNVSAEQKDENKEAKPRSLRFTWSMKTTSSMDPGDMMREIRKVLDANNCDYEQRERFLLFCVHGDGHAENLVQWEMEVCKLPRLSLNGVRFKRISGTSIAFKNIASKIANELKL

[4] = molecular target: T2, MAP/microtubule affinity-regulating kinase 4 (Homo sapiens, UniProt Q96L34); assay: Displacement of tracer K5 from NLuc fused MARK4 (unknown origin) expressed in HEK293 cells by NanoBRET assay; type: cell-based
T2 sequence (Q96L34 whole entry): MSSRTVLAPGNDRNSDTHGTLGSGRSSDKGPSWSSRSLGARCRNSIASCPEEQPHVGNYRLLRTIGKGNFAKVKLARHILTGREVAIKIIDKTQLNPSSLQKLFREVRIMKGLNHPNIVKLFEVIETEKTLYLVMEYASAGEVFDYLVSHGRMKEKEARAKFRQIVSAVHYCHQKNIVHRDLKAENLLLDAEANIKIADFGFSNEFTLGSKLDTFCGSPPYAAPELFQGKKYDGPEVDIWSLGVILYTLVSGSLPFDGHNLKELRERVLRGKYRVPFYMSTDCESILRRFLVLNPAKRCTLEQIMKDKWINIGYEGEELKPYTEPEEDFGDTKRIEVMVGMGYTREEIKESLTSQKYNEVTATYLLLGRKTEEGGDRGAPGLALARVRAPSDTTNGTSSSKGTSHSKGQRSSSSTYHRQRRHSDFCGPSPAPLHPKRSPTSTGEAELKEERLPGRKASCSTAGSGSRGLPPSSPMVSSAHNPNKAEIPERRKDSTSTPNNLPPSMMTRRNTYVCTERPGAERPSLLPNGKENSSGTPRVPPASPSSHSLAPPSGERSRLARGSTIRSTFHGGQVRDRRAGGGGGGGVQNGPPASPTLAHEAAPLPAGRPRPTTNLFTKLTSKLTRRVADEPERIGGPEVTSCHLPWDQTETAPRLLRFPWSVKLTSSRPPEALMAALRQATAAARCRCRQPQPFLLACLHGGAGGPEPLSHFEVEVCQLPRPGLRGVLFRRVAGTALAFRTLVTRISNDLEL

[5] = molecular target: T3, Serine/threonine-protein kinase TBK1 (Homo sapiens, UniProt Q9UHD2); assay: Displacement of tracer K5 from NLuc fused TBK1 (unknown origin) expressed in HEK293 cells by NanoBRET assay; type: cell-based
T3 sequence (Q9UHD2 whole entry): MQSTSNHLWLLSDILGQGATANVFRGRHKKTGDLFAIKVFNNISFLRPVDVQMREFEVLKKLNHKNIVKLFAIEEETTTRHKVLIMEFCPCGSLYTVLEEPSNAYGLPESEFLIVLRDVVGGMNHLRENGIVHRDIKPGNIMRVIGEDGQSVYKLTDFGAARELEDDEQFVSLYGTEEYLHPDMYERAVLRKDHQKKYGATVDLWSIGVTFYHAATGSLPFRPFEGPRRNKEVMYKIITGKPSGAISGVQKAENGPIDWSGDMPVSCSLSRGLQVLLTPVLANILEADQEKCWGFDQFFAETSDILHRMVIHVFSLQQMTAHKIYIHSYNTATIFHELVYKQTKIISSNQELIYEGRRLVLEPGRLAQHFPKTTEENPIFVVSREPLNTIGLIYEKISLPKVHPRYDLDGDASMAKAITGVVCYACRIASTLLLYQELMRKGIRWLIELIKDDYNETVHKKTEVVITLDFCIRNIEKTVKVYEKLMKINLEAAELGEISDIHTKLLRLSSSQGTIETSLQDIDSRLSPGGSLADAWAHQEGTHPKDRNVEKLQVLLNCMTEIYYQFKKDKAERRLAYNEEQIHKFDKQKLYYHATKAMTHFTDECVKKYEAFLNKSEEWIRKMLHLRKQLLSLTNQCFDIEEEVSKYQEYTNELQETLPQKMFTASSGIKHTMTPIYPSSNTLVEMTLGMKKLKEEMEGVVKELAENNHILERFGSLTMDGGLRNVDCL
Procedure, shortened: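 HEK293 cells grown in DMEM with 10% FBS at 37 °C, 5% CO2. NanoBRET assay run in dose–response per manufacturer's protocol with tracer K-5 at 0.5 μM. SEM calculated for assays run more than once.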

[6] = molecular target: T4, Leucine-rich repeat serine/threonine-protein kinase 2 (Homo sapiens, UniProt Q5S007); assay: Inhibition of recombinant human LRRK2 (970 to end residues) using RLGRDKYKTLRQIRQ as substrate incubated for 40 mins in presence of [gamma-33P-ATP] by radiometric scintillation assay
T4 sequence (Q5S007 whole entry): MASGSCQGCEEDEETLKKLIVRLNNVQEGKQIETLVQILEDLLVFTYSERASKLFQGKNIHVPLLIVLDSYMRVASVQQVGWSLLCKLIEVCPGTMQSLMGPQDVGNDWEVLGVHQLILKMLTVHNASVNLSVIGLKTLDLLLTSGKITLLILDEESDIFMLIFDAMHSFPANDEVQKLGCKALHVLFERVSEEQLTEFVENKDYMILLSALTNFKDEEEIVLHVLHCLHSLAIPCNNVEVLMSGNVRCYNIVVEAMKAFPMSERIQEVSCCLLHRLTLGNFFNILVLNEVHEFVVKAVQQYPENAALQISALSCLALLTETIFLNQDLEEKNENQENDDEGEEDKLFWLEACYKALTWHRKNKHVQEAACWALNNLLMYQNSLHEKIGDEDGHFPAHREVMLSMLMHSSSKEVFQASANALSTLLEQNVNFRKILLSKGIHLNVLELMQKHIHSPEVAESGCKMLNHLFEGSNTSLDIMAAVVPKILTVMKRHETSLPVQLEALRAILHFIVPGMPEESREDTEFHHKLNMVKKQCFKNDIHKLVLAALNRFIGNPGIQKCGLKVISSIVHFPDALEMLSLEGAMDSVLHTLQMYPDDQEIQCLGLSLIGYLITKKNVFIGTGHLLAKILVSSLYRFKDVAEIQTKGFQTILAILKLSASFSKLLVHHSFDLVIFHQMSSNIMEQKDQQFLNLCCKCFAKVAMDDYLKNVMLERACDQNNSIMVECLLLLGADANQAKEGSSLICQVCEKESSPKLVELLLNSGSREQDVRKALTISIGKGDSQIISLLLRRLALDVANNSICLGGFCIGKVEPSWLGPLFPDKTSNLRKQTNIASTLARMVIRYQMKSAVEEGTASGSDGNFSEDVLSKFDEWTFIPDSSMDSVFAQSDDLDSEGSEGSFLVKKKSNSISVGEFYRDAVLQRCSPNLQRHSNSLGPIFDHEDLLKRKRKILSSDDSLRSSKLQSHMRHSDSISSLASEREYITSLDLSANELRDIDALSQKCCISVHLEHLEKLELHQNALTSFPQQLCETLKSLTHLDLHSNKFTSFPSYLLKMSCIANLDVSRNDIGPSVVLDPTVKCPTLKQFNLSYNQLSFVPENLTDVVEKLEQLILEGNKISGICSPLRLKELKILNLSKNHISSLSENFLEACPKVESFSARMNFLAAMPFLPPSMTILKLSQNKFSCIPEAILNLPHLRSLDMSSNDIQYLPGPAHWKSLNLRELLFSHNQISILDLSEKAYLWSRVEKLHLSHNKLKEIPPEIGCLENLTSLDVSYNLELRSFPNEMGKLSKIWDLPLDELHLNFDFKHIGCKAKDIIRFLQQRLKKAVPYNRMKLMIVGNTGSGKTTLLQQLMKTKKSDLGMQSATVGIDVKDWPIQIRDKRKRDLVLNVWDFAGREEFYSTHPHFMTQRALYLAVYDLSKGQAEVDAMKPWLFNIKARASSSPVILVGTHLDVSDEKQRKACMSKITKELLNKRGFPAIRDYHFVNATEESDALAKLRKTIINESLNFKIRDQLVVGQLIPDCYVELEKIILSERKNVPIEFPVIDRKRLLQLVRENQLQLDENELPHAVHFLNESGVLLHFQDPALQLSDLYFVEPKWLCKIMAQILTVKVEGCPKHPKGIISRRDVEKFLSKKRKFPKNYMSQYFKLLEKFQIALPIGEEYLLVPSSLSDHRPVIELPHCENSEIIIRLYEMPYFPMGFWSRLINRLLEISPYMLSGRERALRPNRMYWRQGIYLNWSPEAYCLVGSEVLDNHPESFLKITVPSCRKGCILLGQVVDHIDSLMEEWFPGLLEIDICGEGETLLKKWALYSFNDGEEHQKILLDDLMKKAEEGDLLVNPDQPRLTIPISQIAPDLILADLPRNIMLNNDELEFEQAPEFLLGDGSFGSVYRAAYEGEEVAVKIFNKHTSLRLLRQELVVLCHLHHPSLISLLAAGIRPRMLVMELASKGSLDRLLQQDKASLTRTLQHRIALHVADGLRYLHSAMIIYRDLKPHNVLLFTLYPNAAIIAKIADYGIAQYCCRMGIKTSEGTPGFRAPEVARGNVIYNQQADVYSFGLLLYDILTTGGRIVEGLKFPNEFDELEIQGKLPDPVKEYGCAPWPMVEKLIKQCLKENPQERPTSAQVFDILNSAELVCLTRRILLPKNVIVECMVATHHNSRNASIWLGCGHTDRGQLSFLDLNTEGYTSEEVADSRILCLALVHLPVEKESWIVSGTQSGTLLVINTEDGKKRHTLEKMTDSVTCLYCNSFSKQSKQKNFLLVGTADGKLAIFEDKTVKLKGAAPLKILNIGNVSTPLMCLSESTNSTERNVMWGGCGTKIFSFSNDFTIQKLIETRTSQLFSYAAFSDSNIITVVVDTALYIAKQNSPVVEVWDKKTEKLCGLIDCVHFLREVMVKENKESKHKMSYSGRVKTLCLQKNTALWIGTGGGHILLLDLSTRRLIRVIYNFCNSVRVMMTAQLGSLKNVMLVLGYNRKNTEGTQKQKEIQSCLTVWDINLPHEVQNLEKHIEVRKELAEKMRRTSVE
Procedure, shortened: (§2)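 Eurofins radiometric kinase assay run at ATP equal to Km for each kinase. 9-point dose–response in duplicate gives the IC50.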

[7] = molecular target: Myosin light chain kinase 2, skeletal/cardiac muscle (Homo sapiens, UniProt Q9H1R3); assay: Inhibition of full length recombinant human MYLK2 using KKLNRTLSFAEPG as substrate incubated for 40 mins in presence of [gamma-33P-ATP] by radiometric scintillation assay; procedure, shortened: as §1
Chain of Myosin light chain kinase 2, skeletal/cardiac muscle (Q9H1R3 whole entry, the tested form may be a part): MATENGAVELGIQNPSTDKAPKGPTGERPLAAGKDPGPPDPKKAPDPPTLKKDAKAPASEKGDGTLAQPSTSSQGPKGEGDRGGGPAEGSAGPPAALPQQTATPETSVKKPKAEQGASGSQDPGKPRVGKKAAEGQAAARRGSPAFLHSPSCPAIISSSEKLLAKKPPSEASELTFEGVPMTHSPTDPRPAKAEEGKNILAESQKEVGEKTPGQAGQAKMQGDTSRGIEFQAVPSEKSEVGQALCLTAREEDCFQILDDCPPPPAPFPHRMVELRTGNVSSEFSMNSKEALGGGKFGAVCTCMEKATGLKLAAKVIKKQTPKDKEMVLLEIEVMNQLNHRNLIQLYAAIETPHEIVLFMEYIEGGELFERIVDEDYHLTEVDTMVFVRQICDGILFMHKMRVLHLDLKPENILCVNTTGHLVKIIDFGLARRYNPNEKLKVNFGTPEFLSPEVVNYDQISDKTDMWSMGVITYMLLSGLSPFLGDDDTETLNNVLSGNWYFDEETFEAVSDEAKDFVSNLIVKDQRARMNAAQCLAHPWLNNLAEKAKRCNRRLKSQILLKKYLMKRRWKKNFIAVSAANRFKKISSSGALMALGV

[8] = molecular target: T4, Leucine-rich repeat serine/threonine-protein kinase 2; assay: Inhibition of NanoLuc-fused LRRK2 (unknown origin) expressed in HEK293 cells incubated for 2 hrs by NanoBRET assay; type: cell-based
Procedure, shortened: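 Cellular target engagement by NanoBRET in dose–response, done in singlicate by Carna Biosciences following the manufacturer's protocol. Compounds tested at concentrations up to 10 μM.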

[9] = Kinetic solubility of compound in PBS at pH 7.4 incubated for 24 hrs by chemiluminscent nitrogen detection method; type: physicochemical; details: buffer, pH 7.4, 24 h
Procedure, shortened: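 Filtrates were quantified by total chemiluminescent nitrogen determination against a calibration curve, with correction for background nitrogen from DMSO and medium.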

[10] = Effective permeability in PBS at 7.4 incubated for 5 hrs by PAMPA analysis; type: ADME; details: pH 7.4, 5 h
Procedure, shortened: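 PAMPA: DMSO stocks were diluted in PBS pH 7.4 and placed in the donor compartment, with PBS pH 7.4 in the acceptor, for 5 h. Both compartments were quantified by CLND against a calibration curve, with background nitrogen correction. Effective permeability was calculated from donor and acceptor concentrations using measured rather than assumed solubility.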

[11] = molecular target: T5, Serine/threonine-protein kinase 17B (Homo sapiens) (UniProt O94768); assay: Inhibition of full length recombinant human DRAK2 using KKRPQRRYSNVF as substrate at 1 uM incubated for 120 mins in presence of [gamma-33P-ATP] by radiometric scintillation assay relative to control
T5 sequence (whole entry): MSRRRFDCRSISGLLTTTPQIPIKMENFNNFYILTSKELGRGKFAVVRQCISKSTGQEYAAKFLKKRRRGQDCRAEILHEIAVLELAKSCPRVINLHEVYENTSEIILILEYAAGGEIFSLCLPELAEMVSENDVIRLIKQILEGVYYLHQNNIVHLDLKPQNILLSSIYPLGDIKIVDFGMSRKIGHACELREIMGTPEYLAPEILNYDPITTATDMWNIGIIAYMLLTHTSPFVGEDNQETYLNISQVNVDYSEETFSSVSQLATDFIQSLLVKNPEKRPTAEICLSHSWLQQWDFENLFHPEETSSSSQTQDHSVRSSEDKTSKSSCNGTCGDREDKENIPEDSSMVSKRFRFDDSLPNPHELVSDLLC
Procedure, shortened: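 Eurofins radiometric kinase assay with ATP at Km for each kinase. Compound was tested at a single 1 μM concentration in duplicate, and the result is reported as percent of control.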

[12] = molecular target: MAP kinase-interacting serine/threonine-protein kinase 2 (Homo sapiens, UniProt Q9HBH9); assay: Inhibition of full length recombinant human MKNK2 using myelin basic protein as substrate incubated for 40 mins in presence of [gamma-33P-ATP] by radiometric scintillation assay; procedure, shortened: as §2
Chain of MAP kinase-interacting serine/threonine-protein kinase 2 (Q9HBH9 whole entry): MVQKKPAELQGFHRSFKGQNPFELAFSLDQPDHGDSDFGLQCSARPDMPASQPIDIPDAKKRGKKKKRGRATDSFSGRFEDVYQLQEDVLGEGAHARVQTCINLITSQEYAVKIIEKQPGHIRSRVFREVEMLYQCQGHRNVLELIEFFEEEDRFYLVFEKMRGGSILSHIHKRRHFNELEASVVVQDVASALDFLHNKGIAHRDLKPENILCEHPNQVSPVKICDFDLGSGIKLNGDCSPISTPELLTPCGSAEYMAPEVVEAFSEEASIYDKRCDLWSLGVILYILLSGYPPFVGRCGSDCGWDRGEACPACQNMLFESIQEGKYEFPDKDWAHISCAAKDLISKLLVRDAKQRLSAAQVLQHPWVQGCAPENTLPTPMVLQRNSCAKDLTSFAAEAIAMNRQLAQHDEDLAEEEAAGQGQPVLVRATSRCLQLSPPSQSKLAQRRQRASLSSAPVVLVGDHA

[13] = molecular target: Serine/threonine-protein kinase 32B (Homo sapiens, UniProt Q9NY57); assay: Inhibition of full length recombinant human YANK2 using casein as substrate incubated for 120 mins in presence of [gamma-33P-ATP] by radiometric scintillation assay; procedure, shortened: as §1
Chain of Serine/threonine-protein kinase 32B (Q9NY57 whole entry): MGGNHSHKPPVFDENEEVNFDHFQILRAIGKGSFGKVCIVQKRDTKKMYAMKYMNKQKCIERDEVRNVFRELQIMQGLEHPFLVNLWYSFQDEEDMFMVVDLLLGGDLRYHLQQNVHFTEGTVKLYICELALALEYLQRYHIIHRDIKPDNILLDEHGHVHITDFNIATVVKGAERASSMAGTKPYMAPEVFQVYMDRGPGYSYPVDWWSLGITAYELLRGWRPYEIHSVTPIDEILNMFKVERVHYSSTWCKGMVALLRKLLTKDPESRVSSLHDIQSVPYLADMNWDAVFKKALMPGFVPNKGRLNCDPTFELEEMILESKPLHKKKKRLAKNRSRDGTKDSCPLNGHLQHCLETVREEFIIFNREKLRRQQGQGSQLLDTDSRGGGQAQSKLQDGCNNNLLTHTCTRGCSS

Structure (SMILES)	IC50 [1] [µM]	IC50 [2] [µM]	IC50 [3] [µM]	IC50 [4] [µM]	IC50 [5] [µM]	IC50 [6] [µM]	IC50 [7] [µM]	IC50 [8] [µM]	Kinetic_solubility [9] [µM]	Peff [10]	% control [11] [%]	IC50 [12] [µM]	IC50 [13] [µM]
Cc1nn(CC(F)(F)F)cc1Nc1ncc(C2CC2)c(NCCc2c[nH]cn2)n1	4.4	> 10	> 10	> 10	> 10	0.089	1.12	> 10	171	3.89 10^-7 cm/s	59		
Cc1nn(CC(F)(F)F)cc1Nc1nccc(NCCCNC(=O)C2CCC2)n1		> 10	> 10	> 10	> 10				174.6	2.39 10^-6 cm/s	60	2.87	> 10
